From publication PMC3992716 (European journal of pharmacology, 2013) come the findings set out here.

Usually IC50 stands for the concentration that inhibits the measured activity by half. A higher IC50 goes with weaker potency in that assay. In general, EC50 refers to the concentration that produces a half-maximal response. A higher EC50 goes with a less potent agent.

Experiment [1] addresses T1, α4β2α6β2β3 (Homo sapiens, UniProt P17787+P43681+Q05901+Q15825). The class given is cell-based. An outline of the steps: (§1)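 Xenopus oocytes defolliculated with collagenase, clamped at −60 mV and perfused with Ringer's containing 1 μM atropine. Rising test compound concentrations were co-applied with control ACh (100 μM for α4(2)β2(2)α5, 30 μM for α4β2α6β2β3), alternating with ACh alone; fresh cells were used if ACh controls fell below 75%. Peak currents were normalised to the preceding ACh control.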

Experiment [2] has as its target T2, α4(2)β2(2)α5 (Homo sapiens, UniProt P17787+P30532+P43681). The class given is cell-based. An outline of the steps:
as §1

In another experiment the target is α2(2)β2(2)α5 (Homo sapiens, UniProt P17787+P30532+Q15822). Description: two-electrode voltage clamp, Xenopus oocytes, agonist-evoked response. The class given is cell-based. For orientation: In two-electrode clamp one electrode senses voltage and the other passes current.
For experiment [3], the target named is T2, α4(2)β2(2)α5. The experiment can be described thus: cell-based.
Experiment [4] addresses T1, α4β2α6β2β3. Description: cell-based.

Structures are written as SMILES.

T2 sequence (P43681 27-627): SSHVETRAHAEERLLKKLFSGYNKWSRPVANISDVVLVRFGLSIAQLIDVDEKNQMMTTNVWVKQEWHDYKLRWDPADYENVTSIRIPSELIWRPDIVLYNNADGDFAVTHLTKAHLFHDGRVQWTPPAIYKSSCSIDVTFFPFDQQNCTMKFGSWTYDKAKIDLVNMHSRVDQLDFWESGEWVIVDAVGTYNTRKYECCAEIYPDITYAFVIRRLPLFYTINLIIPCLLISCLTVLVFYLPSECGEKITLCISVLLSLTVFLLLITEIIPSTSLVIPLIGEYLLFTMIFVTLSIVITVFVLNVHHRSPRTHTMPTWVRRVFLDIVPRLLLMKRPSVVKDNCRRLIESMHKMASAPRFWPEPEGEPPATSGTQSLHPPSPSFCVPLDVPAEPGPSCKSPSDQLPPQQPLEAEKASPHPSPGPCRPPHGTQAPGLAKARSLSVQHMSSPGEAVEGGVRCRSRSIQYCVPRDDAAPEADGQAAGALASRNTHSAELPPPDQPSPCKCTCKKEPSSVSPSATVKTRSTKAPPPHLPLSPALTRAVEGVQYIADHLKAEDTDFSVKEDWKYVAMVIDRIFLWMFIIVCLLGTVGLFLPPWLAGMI
T2 sequence (P17787 26-502): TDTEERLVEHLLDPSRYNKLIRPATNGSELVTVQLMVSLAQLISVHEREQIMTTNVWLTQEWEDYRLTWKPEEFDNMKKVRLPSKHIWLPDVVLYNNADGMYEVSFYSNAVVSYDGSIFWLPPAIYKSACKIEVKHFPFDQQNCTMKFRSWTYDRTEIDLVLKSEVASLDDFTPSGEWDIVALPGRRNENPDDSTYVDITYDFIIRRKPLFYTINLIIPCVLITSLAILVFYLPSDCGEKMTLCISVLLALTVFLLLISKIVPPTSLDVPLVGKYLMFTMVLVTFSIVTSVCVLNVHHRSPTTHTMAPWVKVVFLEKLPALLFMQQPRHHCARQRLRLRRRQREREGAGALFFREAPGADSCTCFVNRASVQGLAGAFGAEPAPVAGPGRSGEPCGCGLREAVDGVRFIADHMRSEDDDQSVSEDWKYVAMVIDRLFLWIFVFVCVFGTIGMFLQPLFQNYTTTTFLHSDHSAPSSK
T2 sequence (P30532 23-468): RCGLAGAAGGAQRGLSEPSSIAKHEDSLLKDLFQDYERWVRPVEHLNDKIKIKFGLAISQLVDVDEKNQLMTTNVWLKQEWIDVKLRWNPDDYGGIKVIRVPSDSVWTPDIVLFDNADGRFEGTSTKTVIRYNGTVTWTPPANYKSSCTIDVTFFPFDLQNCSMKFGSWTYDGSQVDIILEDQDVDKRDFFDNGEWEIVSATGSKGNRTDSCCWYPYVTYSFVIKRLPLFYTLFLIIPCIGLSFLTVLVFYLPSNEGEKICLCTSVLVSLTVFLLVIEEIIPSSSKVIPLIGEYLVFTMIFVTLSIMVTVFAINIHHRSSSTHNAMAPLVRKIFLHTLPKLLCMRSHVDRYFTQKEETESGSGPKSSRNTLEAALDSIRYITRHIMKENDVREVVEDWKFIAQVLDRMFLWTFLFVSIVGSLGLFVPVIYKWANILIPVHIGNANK
T1 sequence (P43681 27-627): as the sequence (P43681 27-627) above
T1 sequence (P17787 26-502): as the sequence (P17787 26-502) above
T1 sequence (Q15825 26-494): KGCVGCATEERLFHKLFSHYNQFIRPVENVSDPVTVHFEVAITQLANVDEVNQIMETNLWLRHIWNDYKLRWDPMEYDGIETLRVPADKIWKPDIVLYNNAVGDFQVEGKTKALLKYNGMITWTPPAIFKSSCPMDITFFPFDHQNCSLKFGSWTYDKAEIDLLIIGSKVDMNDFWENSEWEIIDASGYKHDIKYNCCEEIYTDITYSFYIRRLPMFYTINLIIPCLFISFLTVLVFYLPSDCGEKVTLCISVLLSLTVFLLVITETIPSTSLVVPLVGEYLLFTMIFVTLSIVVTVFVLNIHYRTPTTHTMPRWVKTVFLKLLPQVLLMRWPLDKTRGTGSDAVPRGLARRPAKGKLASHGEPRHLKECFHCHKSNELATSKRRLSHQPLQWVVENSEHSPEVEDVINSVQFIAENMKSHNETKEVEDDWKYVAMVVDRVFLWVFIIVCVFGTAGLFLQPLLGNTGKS
T1 sequence (Q05901 22-458): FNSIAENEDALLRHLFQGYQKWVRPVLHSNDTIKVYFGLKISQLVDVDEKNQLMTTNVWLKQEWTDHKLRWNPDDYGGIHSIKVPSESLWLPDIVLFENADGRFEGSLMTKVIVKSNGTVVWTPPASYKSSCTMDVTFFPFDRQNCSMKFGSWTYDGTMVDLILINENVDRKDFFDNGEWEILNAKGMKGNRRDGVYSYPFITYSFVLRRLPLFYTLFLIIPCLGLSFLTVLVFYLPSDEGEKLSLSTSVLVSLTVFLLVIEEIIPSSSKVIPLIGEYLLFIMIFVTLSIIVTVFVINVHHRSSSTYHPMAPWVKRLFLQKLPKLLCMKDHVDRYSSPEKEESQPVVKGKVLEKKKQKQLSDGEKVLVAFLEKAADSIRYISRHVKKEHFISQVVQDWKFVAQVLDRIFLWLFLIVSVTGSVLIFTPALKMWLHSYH
Chain of α2(2)β2(2)α5 (Q15822 27-529): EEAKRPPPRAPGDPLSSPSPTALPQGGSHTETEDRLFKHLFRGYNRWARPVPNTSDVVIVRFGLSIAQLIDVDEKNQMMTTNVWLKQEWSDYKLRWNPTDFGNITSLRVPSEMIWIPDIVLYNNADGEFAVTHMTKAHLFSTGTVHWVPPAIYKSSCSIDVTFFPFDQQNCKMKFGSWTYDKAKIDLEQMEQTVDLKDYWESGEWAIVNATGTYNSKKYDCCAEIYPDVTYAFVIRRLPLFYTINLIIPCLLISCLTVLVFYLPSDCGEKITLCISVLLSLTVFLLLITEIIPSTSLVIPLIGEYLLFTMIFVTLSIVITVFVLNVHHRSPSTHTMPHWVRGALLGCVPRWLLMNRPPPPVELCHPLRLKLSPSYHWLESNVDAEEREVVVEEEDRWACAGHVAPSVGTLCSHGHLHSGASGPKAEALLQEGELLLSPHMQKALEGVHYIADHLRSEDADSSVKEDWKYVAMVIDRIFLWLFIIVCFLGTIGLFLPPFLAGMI
Chain of α2(2)β2(2)α5 (P17787 26-502): as the sequence (P17787 26-502) above
Chain of α2(2)β2(2)α5 (P30532 23-468): as the sequence (P30532 23-468) above

For `CNC1(C)C2CCC(C2)C1(C)C` (stereo not drawn) [R(-)Mecamylamine, N-2,3,3-tetramethylbicyclo[2.2.1]heptan-2-amine], the concentration for half-maximal inhibition (IC50) against α4β2α6β2β3 [1] came out at 13 ± 5 µM; at α4(2)β2(2)α5 [2], 35 ± 5 µM.

As to `CN[C@@]1(C)[C@@H]2CC[C@@H](C2)C1(C)C` [S(+)Mecamylamine, N-2,3,3-tetramethylbicyclo[2.2.1]heptan-2-amine], the values for the IC50 against α4β2α6β2β3 [1] and at α4(2)β2(2)α5 [2] were 14 ± 7 µM and 12 ± 1 µM, respectively.

For the compound `CCOc1cncc(/C=C/CCNC)c1` [TC-2559], the concentration for a half-maximal effect (EC50) on α2(2)β2(2)α5 came to 6.2 ± 1 µM; on α4(2)β2(2)α5 [3] it was 1.6 ± 0.3 µM; at α4β2α6β2β3 [4] it was 1.7 ± 0.3 µM.

In turn, `CN1CCC[C@H]1c1cccnc1` [nicotine] gave an EC50 at α2(2)β2(2)α5 of 1.6 ± 0.2 µM.
